# Results published in ChEMBL document CHEMBL4152204, “Discovery of N-hydroxy-3-alkoxybenzamides as direct acid sphingomyelinase inhibitors using a ligand-based pharmacophore model” (Eur J Med Chem, 2018).
# Calls of active or inactive are those of the source. The calls are words filed in the database; no cut-off is given here.
# Assays:
# NIH3T3 [1] = test: Cytoprotective activity against UV-induced apoptosis in mouse NIH/3T3 cells assessed as viable cells at 20 uM preincubated for 20 hrs followed by UV irradiation for 5 mins and measured after 24 hrs by flow cytometric analysis (reference value: 12.6%); assay type: functional; settings: NIH3T3, light or radiation study, read-out: Activity
# NIH3T3 [2] = test: Cytoprotective activity against UV-induced apoptosis in mouse NIH/3T3 cells assessed as necrotic cells at 20 uM preincubated for 20 hrs followed by UV irradiation for 5 mins and measured after 24 hrs by flow cytometric analysis (reference value: 1.5%); assay type: functional
# NIH3T3 [3] = test: Cytoprotective activity against UV-induced apoptosis in mouse NIH/3T3 cells assessed as late apoptotic cells at 40 uM preincubated for 20 hrs followed by UV irradiation for 5 mins and measured after 24 hrs by flow cytometric analysis (reference value: 6.4%); assay type: functional
# NIH3T3 [4] = test: Cytoprotective activity against UV-induced apoptosis in mouse NIH/3T3 cells assessed as necrotic cells at 10 uM preincubated for 20 hrs followed by UV irradiation for 5 mins and measured after 24 hrs by flow cytometric analysis (reference value: 1.5%); assay type: functional
# NIH3T3 [5] = test: Cytoprotective activity against UV-induced apoptosis in mouse NIH/3T3 cells assessed as viable cells at 10 uM preincubated for 20 hrs followed by UV irradiation for 5 mins and measured after 24 hrs by flow cytometric analysis (reference value: 12.6%); assay type: functional; settings: NIH3T3, light or radiation study, read-out: Activity
# [6] = target: T1, Sphingomyelin phosphodiesterase (Homo sapiens, UniProt P17405); test: Inhibition of acid sphingomyelinase in human HuH7 cell lysate using NBD-sphingomyelin as substrate after 30 mins by TLC based fluorescence assay
# T1 sequence (P17405 whole entry): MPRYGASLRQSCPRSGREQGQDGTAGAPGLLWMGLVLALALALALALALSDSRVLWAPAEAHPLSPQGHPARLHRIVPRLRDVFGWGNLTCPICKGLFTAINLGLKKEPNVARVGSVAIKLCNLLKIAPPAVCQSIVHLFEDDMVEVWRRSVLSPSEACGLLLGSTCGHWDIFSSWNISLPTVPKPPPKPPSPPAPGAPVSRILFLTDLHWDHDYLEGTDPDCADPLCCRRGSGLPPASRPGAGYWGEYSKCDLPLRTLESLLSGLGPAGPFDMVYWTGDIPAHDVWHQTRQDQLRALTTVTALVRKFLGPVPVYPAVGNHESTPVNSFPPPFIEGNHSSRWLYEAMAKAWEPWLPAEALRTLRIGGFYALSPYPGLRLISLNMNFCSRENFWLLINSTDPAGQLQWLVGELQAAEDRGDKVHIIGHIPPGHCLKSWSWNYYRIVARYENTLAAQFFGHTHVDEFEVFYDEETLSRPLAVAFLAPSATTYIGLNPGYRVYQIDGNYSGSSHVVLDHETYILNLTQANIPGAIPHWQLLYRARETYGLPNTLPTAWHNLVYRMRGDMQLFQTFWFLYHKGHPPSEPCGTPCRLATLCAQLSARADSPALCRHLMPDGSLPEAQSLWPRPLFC
# NIH3T3 [7] = test: Inhibition of LPS-induced IL-8 production in mouse NIH/3T3 cells at 2.5 uM preincubated for 20 hrs followed by LPS-stimulation and measured after 6 hrs by ELISA; assay type: functional, cell-based
# How it was run: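 NIH3T3 cells (DMEM, 10% FBS) seeded at 2*10⁵ per well overnight, inhibitor 20 h, then LPS to 50 ng/mL for a further 6 h; IL-6 or IL-8 measured by ELISA; compared with LPS-only and control groups.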
structure (smiles),measurement,setting,value
CCCCCCCCCCOc1cc(C(=O)NO)ccc1OC,viability at 20 µM,NIH3T3 [1],54.7%
same,Activity,NIH3T3 [2],0.2%
same,Activity,NIH3T3 [3],7.9%
same,Activity,NIH3T3 [4],0%
same,viability at 10 µM,NIH3T3 [5],46.9%
same,IC50,[6],480 nM
same,inhibition,NIH3T3 [7],inactive
